Experimental data: ChEMBL document CHEMBL2093137, “WHO-TDR NTD Screening”
In brackets after ≈: the same amount, converted by molar mass.

Experiments:
[1] = WHO-TDR: Cytotoxicity; format: toxicity, cell-based; settings: human, MRC5 cells
[2] = tested on: Plasmodium falciparum K1; assay: WHO-TDR: Malaria; format: functional, organism-based, Homo sapiens; settings: Erythrocyte
Summary of the method: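 This whole-organism screen covered 10,000 drug-likeness-filtered and reactive-group-filtered compounds from Life Chemicals. The target was the Plasmodium falciparum K1 strain in human red blood cells, and the readout was antiplasmodial IC50.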

[3] = tested on: Trypanosoma cruzi; assay: WHO-TDR: Chagas disease; format: functional, organism-based, Homo sapiens; settings: MRC5
Summary of the method: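 Intracellular amastigotes of the Trypanosoma cruzi Tulahuen CL2 beta-galactosidase strain, grown in MRC-5SV2 human lung fibroblast host cells, were tested in a whole-organism screen. The compounds came from a 10,000-member diverse Life Chemicals library that had been filtered for drug-likeness and reactive groups. Previously published standard procedures were followed, with a reference drug as positive control, and potency is reported as IC50.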

[4] = tested on: Trypanosoma brucei brucei; assay: WHO-TDR: Human African Trypanosomiasis (HAT); format: functional, organism-based; settings: Squib-427
Summary of the method: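 Screening used a 10,000-compound diverse library supplied by Life Chemicals and filtered for drug-likeness and reactive groups. Whole bloodstream-form parasites of Trypanosoma brucei Squib 427 strain were assayed according to previously published standard procedures, with reference drugs as positive controls. The reported measure is IC50, reflecting antiparasitic potency.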

[5] = tested on: Leishmania infantum; assay: WHO-TDR: Leishmaniasis; format: functional, organism-based, Mus musculus; settings: Macrophage
Summary of the method: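 The screened collection came from Life Chemicals: 10,000 diverse compounds selected after filtering for drug-likeness and reactive groups. Each was tested in a whole-organism assay against Leishmania infantum MHOM/MA(BE)/67 amastigotes inside murine peritoneal macrophages, using previously published standard procedures and a reference drug as positive control. Results are IC50 values for antiparasitic potency.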

[6] = tested on: Schistosoma mansoni; assay: WHO-TDR: Schistosomiasis; format: functional; set-up: concentration or dose not given beside the values
Summary of the method: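 Activity appears as percent inhibition and as IC50. The underlying screen tested a diverse library of 10,000 compounds, supplied by Life Chemicals, on whole larval and/or adult worms of the Puerto Rican strain of Schistosoma mansoni.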

[7] = tested on: Onchocerca lienalis; assay: (§1) WHO-TDR: Onchocerciasis; format: functional; set-up: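 at 12.5 µM on microfilariae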
Summary of the method: (§2)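 Following previously published standard procedures, with reference drugs as positive controls, a diverse Life Chemicals library was tested on whole Onchocerca ochengi or Onchocerca lienalis microfilariae. The library held 10,000 compounds filtered for drug-likeness and reactive groups. Activity is recorded both as percent inhibition and as IC50.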

[8] = tested on: Onchocerca ochengi; assay: as §1; format: functional; set-up: concentration or dose not given beside the values; summary of the method: as §2;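 further: at 12.5 µM on microfilariae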
[9] = tested on: Brugia malayi; assay: WHO-TDR: Lymphatic Filariasis; format: functional; set-up: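 tested at 10 µM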
Summary of the method: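 Following previously published standard procedures, compounds were tested on whole Brugia malayi microfilariae, with reference drugs as positive controls. They came from a diverse Life Chemicals collection of 10,000 compounds filtered for drug-likeness and reactive groups. Results appear as percent inhibition and as IC50.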

Row | Structure (SMILES) | IC50 [2] [µg/mL] | IC50 [4] [µg/mL] | IC50 [5] [µg/mL] | IC50 [1] [µg/mL] | IC50 [3] [µg/mL] | % Inhibition [6] [%] | % Inhibition [7] [%] | % Inhibition [8] [%] | % Inhibition [9] [%]
1 | CCN(CC)CCSc1ccc(-c2sc(-c3ccc(F)cc3)nc2C)nn1 | 0.5 (≈ 1.24 µM) | 0.314 (≈ 0.78 µM) | 3.82 (≈ 9.49 µM) | > 12.1 | 3.25 (≈ 8.09 µM) | 0 | 6.7 | – | –
2 | CCN(CC)c1ccc(NC(=O)Cc2csc(NC(=O)c3cc(OC)cc(OC)c3)n2)c(C)c1 | 4.28 (≈ 8.87 µM) | 0.493 (≈ 1.02 µM) | 4.69 (≈ 9.71 µM) | > 14.5 | 1 (≈ 2.08 µM) | 0 | 20 | – | –
3 | N#Cc1ccsc1NC(=O)C(c1ccccc1)c1ccccc1 | > 9.55 | > 9.55 | > 9.55 | > 9.55 | > 9.55 | 100 | 0 | – | –
4 | CCOC(=O)Cn1/c(=N/C(=O)c2ccc(N3C(=O)CCC3=O)cc2)sc2c(C)cc(C)cc21 | 9.4 (≈ 20.2 µM) | > 9.4 | 0.304 (≈ 0.654 µM) | > 9.4 | > 9.4 | 0 | 13.3 | – | –
5 | O=C(CCS(=O)(=O)c1ccccc1)Nc1nc(-c2cccc3ccccc23)cs1 | 0.126 (≈ 0.297 µM) | 3.87 (≈ 9.15 µM) | 4.06 (≈ 9.62 µM) | 1.67 (≈ 3.96 µM) | 0.657 (≈ 1.55 µM) | 0 | 6.7 | – | –
6 | CN(C)CCN(C(=O)CCSc1ccccc1)c1nc2c(Cl)cccc2s1 | 3.39 (≈ 8.08 µM) | 4.33 (≈ 10.3 µM) | > 13.7 | > 13.7 | 4.15 (≈ 9.88 µM) | 75 | 0 | – | –
7 | CN(C)CCCN(C(=O)c1nc2ccccc2s1)c1nc2c(Cl)cccc2s1 | 0.398 (≈ 0.923 µM) | 0.352 (≈ 0.817 µM) | 4.54 (≈ 10.5 µM) | 0.526 (≈ 1.22 µM) | 0.239 (≈ 0.555 µM) | 33.3 | 0 | – | –
8 | CCN(CC)c1cc(C)nc(Nc2ccc(NC(=O)c3ccc(Br)o3)cc2)n1 | 0.638 (≈ 1.44 µM) | 0.942 (≈ 2.12 µM) | 4.31 (≈ 9.71 µM) | 2.91 (≈ 6.54 µM) | 0.344 (≈ 0.774 µM) | 66.7 | -1 | – | –
9 | CN(C)CCN(C(=O)c1cccc(N2C(=O)CCC2=O)c1)c1nc2ccc(Br)cc2s1 | 1.45 (≈ 2.9 µM) | 0.356 (≈ 0.71 µM) | 5.1 (≈ 10.2 µM) | > 16.1 | 4.94 (≈ 9.85 µM) | 33.3 | 0 | – | –
10 | CCn1/c(=N\C(=O)c2ccc(C(C)=O)cc2)sc2cc(C)ccc21 | > 10.2 | > 10.2 | > 10.2 | > 10.2 | 0.321 (≈ 0.948 µM) | 0 | 80 | – | –
11 | Cc1c(Cl)ccc2sc(NC(=O)c3ccc(N(C)C)cc3)nc12 | > 10.4 | > 10.4 | > 10.4 | > 10.4 | > 10.4 | 0 | 50 | – | –
12 | CN(C)CCCN(C(=O)c1ccc2c(c1)CCCC2)c1nc2ccc(Br)cc2s1 | 1.16 (≈ 2.46 µM) | 0.483 (≈ 1.02 µM) | 0.791 (≈ 1.67 µM) | 2.1 (≈ 4.44 µM) | 3.21 (≈ 6.78 µM) | 66.7 | 0 | – | –
13 | C=CCn1c(Sc2nc3ccccc3o2)nc2c1c(=O)[nH]c(=O)n2C | 10.7 (≈ 30 µM) | 0.337 (≈ 0.948 µM) | > 10.7 | > 10.7 | 4.04 (≈ 11.4 µM) | 0 | – | 0 | 20

Further lines, with some results ahead:

Row | IC50 [2] [µg/mL] | IC50 [4] [µg/mL] | IC50 [5] [µg/mL] | Structure (SMILES) | IC50 [1] [µg/mL] | IC50 [3] [µg/mL] | % Inhibition [6] [%] | % Inhibition [7] [%] | % Inhibition [8] [%] | % Inhibition [9] [%]
14 | 0.653 (≈ 1.35 µM) | 0.45 (≈ 0.933 µM) | 4.55 (≈ 9.44 µM) | O=C(CSc1nnc(NC(=O)c2ccccc2C(F)(F)F)s1)Nc1ccc2c(c1)OCO2 | 3.97 (≈ 8.23 µM) | 4.76 (≈ 9.86 µM) | 0 | 0 | – | –
15 | 0.848 (≈ 2.16 µM) | 0.237 (≈ 0.605 µM) | 4.16 (≈ 10.6 µM) | CN(C)CCCN(C(=O)c1ccccc1F)c1nc2c(Cl)cccc2s1 | 3.81 (≈ 9.73 µM) | 4.41 (≈ 11.3 µM) | 0 | 13.3 | – | –
16 | 0.412 (≈ 0.929 µM) | > 13.3 | > 13.3 | CCN(CC)c1cc(C)nc(Nc2ccc(NC(=O)c3cc4ccccc4oc3=O)cc2)n1 | > 13.3 | > 13.3 | 50 | 6.7 | – | –
17 | 3.42 (≈ 7.7 µM) | 2 (≈ 4.51 µM) | 0.466 (≈ 1.05 µM) | CN(C)CCCN(C(=O)CCSc1ccccc1)c1nc2cc3c(cc2s1)OCO3 | 3.54 (≈ 7.97 µM) | 0.416 (≈ 0.938 µM) | 0 | 0 | – | –
18 | 4.27 (≈ 8.23 µM) | 3.43 (≈ 6.59 µM) | > 15.6 | COc1ccccc1NC(=O)Nc1nc(CC(=O)N2CCN(c3cccc(C(F)(F)F)c3)CC2)cs1 | > 15.6 | 0.93 (≈ 1.79 µM) | 0 | 0 | – | –
19 | 1.72 (≈ 4.01 µM) | 4.51 (≈ 10.5 µM) | 0.451 (≈ 1.05 µM) | CN(C)CCCN(C(=O)CCOc1ccccc1)c1nc2cc3c(cc2s1)OCO3 | 3.34 (≈ 7.81 µM) | 0.433 (≈ 1.01 µM) | 75 | 0 | – | –
20 | 1.2 (≈ 2.82 µM) | 0.383 (≈ 0.902 µM) | 5.12 (≈ 12 µM) | O=C(CSc1nnc(NC(=O)c2cccs2)s1)NCc1ccccc1Cl | 4.21 (≈ 9.91 µM) | 4.32 (≈ 10.2 µM) | 16.7 | 13.3 | – | –
21 | > 10.7 | 0.182 (≈ 0.511 µM) | > 10.7 | O=C(Nc1nc(-c2ccccn2)cs1)c1cc(Cl)sc1Cl | 3.89 (≈ 10.9 µM) | 0.069 (≈ 0.194 µM) | – | 80 | – | –
22 | 0.609 (≈ 1.64 µM) | 0.382 (≈ 1.03 µM) | 3.96 (≈ 10.7 µM) | CN(C)CCCN(C(=O)Cc1ccccc1)c1nc2ccc(F)cc2s1 | 3.81 (≈ 10.3 µM) | 4.16 (≈ 11.2 µM) | 58.3 | 0 | – | –
23 | 1.36 (≈ 3 µM) | 0.377 (≈ 0.831 µM) | 0.43 (≈ 0.948 µM) | CCOC(=O)N1CCc2c(sc(NC(=O)c3ccco3)c2-c2nc3ccccc3s2)C1 | 4.51 (≈ 9.95 µM) | 0.455 (≈ 1 µM) | 58.7 | 73.3 | – | –
24 | > 12.4 | > 12.4 | > 12.4 | O=C(Cc1csc(NC(=O)c2ccc[nH]c2=O)n1)Nc1ccc2c(c1)OCCO2 | > 12.4 | > 12.4 | 100 | – | 0 | 20
25 | 0.24 (≈ 0.612 µM) | > 11.8 | > 11.8 | COc1cccc(NC(=O)CSc2nc(-c3ccccc3Cl)ns2)c1 | > 11.8 | > 11.8 | – | 6.7 | – | –
